Source: PubChem BioAssay
KCNQ1 block: inhibitors of human KCNQ1 potassium channel; CHO-K1 KCNQ1, FluxOR thallium flux fluorescence; active compounds read high; B-score at 10 µM; 310,000 compounds, 1.3% hits;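 active = compounds whose thallium flux B-score, printed positive for inhibition, exceeds three library SD while starting fluorescence stays within three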;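 also: channel opened by potassium depolarization with thallium stimulus after 20 min compound exposure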
KCNK9 block: human KCNK9 channel inhibition. Q9NPC2. HEK293 KCNK9, FluxOR thallium flux fluorescence; active compounds read low. B-score at 10 µM. 310,000 compounds, 1.2% hits. AID 488922;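 active = ratio B-score over 3 SD below the library mean, with starting fluorescence within 5 SD of its mean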;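 also: negative B-score means less thallium flux so channel inhibition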
KCNK3 inh: human KCNK3 channel inhibition, primary screen; AID 602410; 340,000 compounds, 0.84% hits; B-score at 10 µM; O14649; CHO-KCNK3 thallium flux, FluxOR fluorescence; active compounds read low;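 active = B-score under library mean minus 4 SD, starting fluorescence ratio at most library mean plus 5 SD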;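 also: more negative B-score means stronger inhibition of thallium flux through KCNK3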
Target sequence (O14649 whole entry, looked up): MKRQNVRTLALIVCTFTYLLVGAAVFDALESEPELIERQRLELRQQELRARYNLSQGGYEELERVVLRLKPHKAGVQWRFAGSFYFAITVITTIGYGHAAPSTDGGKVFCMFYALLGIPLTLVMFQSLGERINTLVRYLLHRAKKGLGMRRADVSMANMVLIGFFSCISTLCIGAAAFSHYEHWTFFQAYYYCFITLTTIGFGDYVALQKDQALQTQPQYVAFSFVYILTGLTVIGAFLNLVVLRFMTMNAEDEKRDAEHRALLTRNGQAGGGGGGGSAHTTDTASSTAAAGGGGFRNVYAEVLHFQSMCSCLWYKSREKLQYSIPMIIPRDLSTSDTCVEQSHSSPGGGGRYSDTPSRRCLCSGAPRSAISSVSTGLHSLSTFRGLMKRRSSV
KCNQ1 act: human KCNQ1 channel potentiation or activation; B-score at 10 µM; AID 2648; P51787; CHO-K1 KCNQ1, thallium flux FluxOR fluorescence; active compounds read high; 310,000 compounds, 0.35% hits;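 active = fluorescence ratio B-score, a plate-corrected score, at least three library SD, with initial intensity B-score within 5 SD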
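System: Stable KCNQ1 CHO-K1 line | Incubation: 90 min dye loading and 20 min compound exposure, both at room temperature | Measure: Ratio B score | Medium: Assay buffer for compound exposure, DMSO matched across wells | Compound dosing: Single-concentration screen | Probe or stimulus: K+/Tl+ depolarizing stimulus | Measured by: Kinetic FluxOR fluorescence, 10 s baseline plus 110 s post-stimulus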
hERG rescue: compounds protecting human hERG from proarrhythmic drug block; Q12809; CHO-hERG, FluxOR thallium flux, dofetilide IC70 present; activation (rescue from dofetilide block), less the hit threshold, % at 10 µM; 310,000 compounds, 0.51% hits; AID 1511;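 active = activation above the mean of controls blocked by dofetilide plus 5 SD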;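 also: thallium influx through hERG after potassium depolarization seen as dye fluorescence rise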
Hits are given with their value; 0 = inactive; - = no result given. In the library only some 3.1% were active in any assay of this set; here they are far more common.

SMILES | KCNQ1 block | KCNK9 block | KCNK3 inh | KCNQ1 act | hERG rescue
CCC1(c2ccc(Cl)cc2)NC(=S)N(c2ccc(C)cc2)N1 (configuration not stated) | 0 | 0 | 0 | 68 | 38
COC(=O)Nc1nn(-c2ccc(OC)cc2)c(=O)c(C#N)c1C | 0 | 0 | 0 | 0 | 5.5
O=C(CSc1nc2ccc([N+](=O)[O-])cc2[nH]1)NC1CCCCC1 | 0 | 0 | 0 | 0 | 0
O=C(N/N=C/c1c(O)n(-c2ccc(Cl)cn2)c(=O)c2ccccc12)c1ccncc1 | 11 | -6.9 | 0 | 0 | 0
Nc1nc2n(n1)C(=O)CC(c1ccc(Cl)cc1)N2 (configuration not stated) | 0 | 0 | 0 | 0 | 5.0
CCOC(=O)C1=C(O)c2ccccc2C(=O)/C1=C\c1ccc(CC)cc1 | 0 | 0 | 0 | 8 | 0
CC(C)(/C=N/O)/[N+]([O-])=C/c1ccccc1 | 7 | 0 | 0 | 0 | 0
O=C(Cc1cccc2ccccc12)NN1C(=O)CSC1=S | 0 | 0 | 0 | 0 | 0
CCOC(=O)N1CCN(Cc2cc(=O)oc3ccc4ccccc4c23)CC1 | 0 | 0 | 0 | 0 | 0
COc1ccc2c3c(c(=O)oc2c1OCC(N)=O)CCCC3 | 0 | 0 | 0 | 0 | 0
CCc1ccc(OCC(=O)N/N=C/c2cc([N+](=O)[O-])ccc2N2CCCCCC2)cc1 | 0 | -6.72 | 0 | 0 | 0
CCOC(=O)C1(C(=O)OCC)CCN(S(=O)(=O)c2ccccc2)CC1 | - | - | 0 | - | -
Oc1ccc(-c2csc(-c3ccccc3)n2)cc1O | 0 | 0 | 0 | 0 | 0
O=C(CCCOc1ccc(Cl)cc1)NC1CCCCC1 | 0 | 0 | 0 | 0 | 0
CN(C)c1ccc(-c2nnc(-c3ccccc3F)o2)cc1 | 0 | 0 | 0 | 0 | 0
COc1ccc(-c2nnc(Nc3nc4c(OC)cccc4s3)o2)cc1 | 0 | 0 | 0 | 50 | 12
N#Cc1ccccc1OCC(=O)OCC(=O)c1ccc2c(c1)NC(=O)CO2 | 0 | 0 | 0 | 0 | 5.4
O=c1c(-c2c(O)cc(O)c3c2O[C@H](c2ccc(O)cc2)CC3)c(-c2ccc(O)cc2)oc2cc(O)cc(O)c12 | - | - | 0 | - | -
COc1ccc(-c2c[n+]3c(n2-c2ccc(C)cc2)CCCCC3)cc1 | 9 | 0 | 0 | 0 | 0
O=C(Nc1ccc2c(c1)OCO2)c1ccc([N+](=O)[O-])cc1[N+](=O)[O-] | 0 | 0 | 0 | 0 | 0
Cc1nc(N2CCN(C)CC2)c2sc(=S)n(-c3ccccc3)c2n1 | 0 | 0 | 0 | 0 | 0
COc1ccc(CCNC(=O)c2cc(C(=O)c3cc(C)ccc3O)cn(CCc3ccc(OC)cc3)c2=O)cc1 | 0 | 0 | 0 | 0 | 0
O=C(Cc1ccc(Br)cc1)c1ccc(O)cc1O | 0 | -8.2 | 0 | 0 | 0
Cc1nnc(Nc2ccc(S(N)(=O)=O)cc2)c2ccccc12 | 0 | 0 | 0 | 0 | 0
O=C(NCC(c1cccs1)N1CCOCC1)C1CCN(S(=O)(=O)c2cccc(C(F)(F)F)c2)CC1 (configuration not stated) | 0 | 0 | 0 | 9 | 0
SMILES | KCNQ1 block | KCNK9 block | KCNK3 inh | KCNQ1 act | hERG rescue
O=C(c1ccoc1)N1CCC2(CC1)Oc1ccc(Cl)cc1C(=O)C21CC(c2ccc(Cl)cc2)=NO1 (configuration not stated) | 6 | 0 | 0 | 0 | 0
CCOC(=O)C1=C(Cn2cnc3ccccc32)NC(=O)NC1c1cc(C)ccc1C (configuration not stated) | 0 | 0 | 0 | 0 | 13
O=c1cc(-c2ccccc2)cc(-c2ccccc2)n1O | 0 | 0 | 0 | 23 | 18.1
COc1ccc2c(c1)O[C@@H](c1cccc(C(F)(F)F)c1)[C@H](OC(=O)NCCc1ccc(OC)c(OC)c1)C2=O | 0 | 0 | - | 8 | 8.4
CCOC(=O)Nc1cc(C)ccc1OC | 0 | 0 | 0 | 0 | 0
CCN(CC(=O)Nc1ccccc1C(F)(F)F)C(=O)/C=C/c1ccc(Cl)c([N+](=O)[O-])c1 | 0 | 0 | 0 | 0 | 0
Nc1ncnc2c1cnn2-c1ccccc1 | 0 | 0 | 0 | 0 | 0
Cc1cc(C2=CC(C)(c3cc(C)oc3C)Nc3nc(C(F)(F)F)nn32)c(C)o1 (configuration not stated) | 0 | 0 | - | 0 | 0
C=CCNC(=O)COC(=O)c1ccc(Cl)c(S(=O)(=O)N(Cc2ccccc2)c2ccccc2)c1 | 6 | 0 | 0 | 0 | 0
c1ccc(-c2noc(CN3CCCC(OCc4ccccn4)C3)n2)cc1 (configuration not stated) | 0 | 0 | 0 | 0 | 0
CCC1(c2ccccc2)NC(=S)N(c2ccc(C)c(C)c2)N1 (configuration not stated) | 0 | 0 | 0 | 91 | 47
CCOc1cc(Br)cc(/C=C2\SC(=Nc3ccccc3)NC2=O)c1O | 6 | 0 | 0 | 0 | 0
O=C1/C(=C\c2ccc(O)c(O)c2)C(c2ccccc2)=NN1c1ccccc1 | 6 | 0 | 0 | 0 | 0
CCCCNc1c(-c2ccc(SC(C)CC)c(OC)c2)nc2ccc(C)cn12 (configuration not stated) | 8 | 0 | 0 | 0 | 0
Cc1ccc(-n2cc(-c3ccccc3)c3c(N4CCN(C)CC4)ncnc32)cc1 | 0 | 0 | 0 | 0 | 0
CC1CCCCN1CCNC(=O)Cn1nc(-c2ccccc2)ccc1=O (configuration not stated) | 0 | 0 | 0 | 0 | 0
CCCn1c(=O)c(C(=O)NCCc2ccccc2)c(O)c2ccccc21 | 10 | 0 | 0 | 0 | 0
COc1ccc(S(=O)(=O)NC2(C(F)(F)F)N=C(c3ccccc3)NC2=O)cc1 (configuration not stated) | 0 | -7.9 | 0 | 0 | 0
Cc1ccc(S(=O)(=O)Nc2ccccc2C=Nc2cccc(C)c2C)cc1 | 0 | 0 | 0 | 0 | 0
COc1ccc(OC)c(CN2CCN(CCc3ccccc3)C(CCO)C2)c1 (configuration not stated) | 0 | 0 | 0 | 0 | 0
S=C(NC1CC1)N1CCN(C(=S)NC2CC2)CC1 | 0 | 0 | 0 | 0 | 0
O=C(NCC(=O)N1CCCC(C(F)(F)F)C1)c1cccs1 (configuration not stated) | - | - | 0 | - | -
C=CCn1c(=O)c(C(=O)NCCc2ccccc2)c(O)c2ccccc21 | 6 | 0 | 0 | 0 | 0
O=C(C[C@@H]1C/C=C/CC[C@H](Cc2ccc(F)cc2)C(=O)OCCNC1=O)N[C@H](CO)Cc1ccccc1 | - | - | 0 | - | -
O=C(CSc1n[nH]c(-c2cccs2)n1)N1CCOCC1 | - | - | 0 | - | -
CN1C=CC(=O)[C@@H](OC(=O)Nc2ccc(Br)cc2)[C@H]1c1ccccc1Br | - | - | 0 | - | -
CCOc1ccccc1C(=O)NC(C)CCc1ccccc1 (configuration not stated) | 0 | 0 | 0 | 0 | 0
COc1ccccc1C(=O)Nc1ccc2c(c1)CN(Cc1cnc(C)s1)CC2 | 0 | 0 | 0 | 0 | 0
Cc1ccc2cc(/C=C3\N=C(c4ccccc4)OC3=O)c(N3CCOCC3)nc2c1 | 8 | 0 | - | 0 | 0
CCOC(=O)C1=C(C)N(c2ccccc2)C(=O)/C1=C\c1ccco1 | 0 | 0 | 0 | 0 | 0
